Measurements from ChEMBL document CHEMBL4513216, “Probing the Open Global Health Chemical Diversity Library for Multistage-Active Starting Points for Next-Generation Antimalarials” (ACS Infect Dis, 2020).

Test: Toxicity liver stage against HepG2, at 10uM
Assay type: cell-based
Design: test concentration 10 uM, cell line HepG2-A16-CD81EGFP
Conditions: human, HepG2-A16-CD81EGFP cells; read-out: INHIBITION
Outline: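 Uninfected HepG2-A16-CD81EGFP cells, 3 × 10^3 per well, 1536-well, plated on prespotted compound at 10 μM final, parasite-free screening media added to match infected plates; puromycin 10 μM positive, DMSO 0.5% negative; run in parallel with 48 h PbLuc assay at 37 °C, 5% CO2; viability by CellTiter-Glo luminescence, normalized to controls.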

| Structure (SMILES) | cytotoxicity at 10 µM [%] |
| --- | --- |
| Oc1ccccc1CN1C[C@H](O)C[C@H]1c1nc(Cc2ccccc2)no1 | -4.82 |
| c1ccc(C[C@H]2[C@H](N3CCOCC3)CCN2Cc2cccnc2)cc1 | -4.34 |
| CCOC(=O)CNC(=O)c1cc(-c2ccccc2)nc2ncnn12 | -5.75 |
| CCC(C)NC(=O)c1sccc1-n1cnnn1 (stereo unspecified) | 5.45 |
| CCC(=O)NCC(=O)NC(C)c1ccc(OCCC(C)C)cc1 (stereo unspecified) | 7.89 |
| CC(C)Nc1ncccc1C(=O)NC1CC(=O)N(CC(F)(F)F)C1 (stereo unspecified) | -1.54 |
| N#Cc1ccc(CN2CCN(c3cncc(Cl)n3)CC2=O)cc1 | 7.55 |
| CC(NC(=O)N1CCCN(C)CC1)c1ccc(S(N)(=O)=O)cc1 (stereo unspecified) | -11.7 |
| COC(=O)c1oc(CNC(C)(C)c2ccc3c(c2)OCCO3)cc1C | 5.36 |
| CN1CCC(C(=O)N2CCN(Cc3cccc(Cl)c3)CC2)CC1=O (stereo unspecified) | 5.44 |
| N#Cc1cc(NC(=O)c2ccccn2)ccc1N1CCC(O)CC1 | 0.73 |
| O=C(C(CNCc1ccccn1)c1ccccc1)N1CCOCC1 (stereo unspecified) | 0.983 |
| NC(=O)NC(=O)CCN1CCCC1c1nc(C2CCCCC2)co1 (stereo unspecified) | 5.33 |
| Cc1nc(C)n(CC2CCCCN2CC(=O)NCc2ccccn2)n1 (stereo unspecified) | 2.07 |
| O=C(CCc1ccsc1)N1CCCC(N2CCNC2=O)C1 (stereo unspecified) | -5.7 |
| c1ccc(-c2cnc(CN(Cc3cccnc3)CC3CCCO3)o2)cc1 (stereo unspecified) | 17.5 |
| Cc1n[nH]c(C2CN(C(=O)c3ccc(=O)n(C)c3)CCO2)n1 (stereo unspecified) | 3.75 |
| CCC(=O)N1CCN(C(=O)Nc2ccccc2-c2cccs2)CC1 | -3.21 |
| Cc1cc(C)cc(OCC(=O)N2CCC2)c1 | 2.01 |
| O=C(COc1ccccc1NCc1ccoc1)N1CCOCC1 | 3.61 |
| CC(NC(=O)NCc1ccccn1)c1cccs1 (stereo unspecified) | -14.4 |
| COCCN(C)C(C(=O)O)c1ccc(Cl)c(F)c1 (stereo unspecified) | -2.46 |
| Cc1nccc(N[C@H]2CN(C(=O)C3(C#N)CCOCC3)C[C@@H]2C(C)C)n1 | 9.81 |

| Structure (SMILES) | cytotoxicity at 10 µM [%] |
| --- | --- |
| CCSc1ccc(C(=O)N2CC[C@](C)(O)[C@H](C)C2)s1 | -12.2 |
| NC(=O)NCCC(=O)N1CCC(c2cc(Cc3ccccc3)n[nH]2)CC1 | 1.5 |
| COc1ccc(CCN2CC(NCc3ncc[nH]3)CC2=O)cc1 (stereo unspecified) | 0.749 |
| CCC(=O)Nc1cccc(OCC(=O)N(C)CCCC2CCCO2)c1 (stereo unspecified) | -4.63 |
| CN1CC2(CCC1=O)CCN(CC[C@@H](O)c1ccccc1)CC2 | -0.355 |
| CN(C)CCn1ccnc1C1CCN(C(=O)CCc2ccncc2)CC1 | -9.67 |
| CCc1cnc(NCC(C)Oc2cccnc2)nc1 (stereo unspecified) | 0.977 |
| Cc1nccn1CCC1CCCCN1C(=O)c1ccc2[nH]nnc2c1 (stereo unspecified) | 19.9 |
| O=C(Cc1ccc2c(c1)OCCO2)N1CCN(c2cnccn2)CC1 | -11.8 |
| COc1ccc(C2CCCN2Cc2nc3c(cnn3C)c(=O)[nH]2)cc1 (stereo unspecified) | -9.77 |
| CS(=O)(=O)NCCCN1CCCC1c1ccsc1 (stereo unspecified) | 2.85 |
| CCc1nnc(CN2CCOC(Cn3cccn3)C2)o1 (stereo unspecified) | -8.15 |
| O=C1C(NS(=O)(=O)c2cccc(F)c2)CCN1Cc1ccccc1 (stereo unspecified) | -1.67 |
| CCc1noc(C(C)N2CCN(C)CC2)n1 (stereo unspecified) | -3.21 |
| Cc1cnn(C2CCCN(C(=O)Cc3ccc(C#N)cc3)C2)c1 (stereo unspecified) | -8.45 |
| Cn1ncc(NCc2cccc(F)c2)c(Cl)c1=O | -7.72 |
| CN(C)C(=O)N1CCOCC2(CCN(c3ncccn3)C2)C1 (stereo unspecified) | -9.17 |
| Cc1nc(CN2CCC3(CCCN(Cc4ccoc4)C3)C2=O)cs1 (stereo unspecified) | -0.142 |
| CCN1CCN(C)C(=O)C12CCN(C(=O)Cc1ccccn1)CC2 | 0.597 |
| CC[C@@H]1N(Cc2ccc(OC)cc2)CCC[C@]12CCC(=O)N2CCOC | 14 |
| CN1CC(=O)N(c2cccc(F)c2)CC12CCN(S(C)(=O)=O)C2 (stereo unspecified) | 1.52 |
| CC1N(c2cnn(C)c2)C(=O)COC12CCN(CC1CC1)CC2 (stereo unspecified) | 3.68 |
| Cc1noc(C)c1CN1C(=O)[C@@H]2CC[C@H]1CN(Cc1cccnc1N)C2 | 19.7 |
